ChEMBL document CHEMBL1123540, “Potential antitumor agents. 45. Synthesis, DNA-binding interaction, and biological activity of triacridine derivatives” (J Med Chem, 1986)
Where “and” joins values, the source holds several entries; their conditions need not be identical. Equal values may be shown once.

What was measured:
Nucleic Acid [1] = assay: Inhibitory concentration against ethidium bromide binding to DNA [poly(dG-dC)]; type: nucleic-acid assay
Method in brief: (§1)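 C50 is the micromolar drug concentration displacing 50% of ethidium bromide already bound to DNA, read by fluorescence. It is used as a comparative measure of DNA binding.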

P388 [2] = assay: Optimal dose administered ip as a solution in 0.1 mL of 30% v/v ethanol-water after intraperitoneal inoculation of 10e6 P388 leukemia cells.; type: functional, Mus musculus
Method in brief: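 P388 leukemia cells (10^6) inoculated ip. Drug given ip in 30% v/v ethanol-water on days 1, 5 and 9, in mg/kg per day. The optimal dose is the one giving the best increase in lifespan over untreated tumor-bearing controls; >20% counted significant.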

[3] = In vitro inhibition of Escherichia coli DNA-dependent RNA polymerase using both calf thymus and phage T7 DNA template
Method in brief: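 E. coli RNA polymerase (0.65 μg) added to template DNA (2.5 μg; calf thymus or phage T7) plus drug. TCA-pyrophosphate precipitates counted by scintillation; IC50 from inhibition curves, mean of 2–4 determinations.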

Nucleic Acid [4] = assay: Inhibitory concentration against ethidium bromide binding to DNA [poly(dA-dT)]; type: nucleic-acid assay; method in brief: as §1
L1210 = assay: Concentration of compound required to inhibit growth of L1210 leukemia cells in culture by 50%; type: functional, cell-based; conditions: Mus musculus
Method in brief: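 L1210 leukemia cells grown in culture with continuous drug exposure for 70 h; IC50 in nanomolar, drug concentration giving 50% growth inhibition.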

P388 [5] = assay: Percentage increase in life span (ILS) of compound treated tumor-bearing animals compared to tumor-bearing controls when treated at the optimal dose.; type: functional, Mus musculus
Method in brief: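 P388 leukemia: 10^6 cells inoculated intraperitoneally; drug given i.p. in 30% v/v ethanol-water on days 1, 5 and 9. Dose is in mg/kg per day. ILS is the percent increase in lifespan over untreated tumor-bearing controls at the optimal dose. Values above 20% count as significant.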

Cl.O=C(CC(CC(=O)NCCCCCCCNc1c2ccccc2nc2ccccc12)Nc1c2ccccc2nc2ccccc12)NCCCCCCCNc1c2ccccc2nc2ccccc12
C50 (Nucleic Acid [1]): 0.14 µM
Optimal dose (P388 [2]): 20 mg/kg/day
IC50 [3]: 4.6 µM and 3.7 µM
C50 (Nucleic Acid [4]): 0.1 µM
IC50 (L1210): 0.59 µM

Cl.O=C(CCCC(=O)NCCCCCCNc1c2ccccc2nc2ccccc12)NCCCCCCNc1c2ccccc2nc2ccccc12
C50 (Nucleic Acid [1]): 0.33 µM
Optimal dose (P388 [2]): 45 mg/kg/day
IC50 [3]: 4.9 µM and 4.7 µM
C50 (Nucleic Acid [4]): 0.22 µM
IC50 (L1210): 0.25 µM

Cl.O=C(CCCC(=O)NCCCCCCCNc1c2ccccc2nc2ccccc12)NCCCCCCCNc1c2ccccc2nc2ccccc12
C50 (Nucleic Acid [1]): 0.23 µM
Optimal dose (P388 [2]): 30 mg/kg/day
IC50 [3]: 6.2 µM and 4.5 µM
C50 (Nucleic Acid [4]): 0.15 µM
IC50 (L1210): 0.96 µM

Cl.O=C(CCCC(=O)NCCCCCNc1c2ccccc2nc2ccccc12)NCCCCCNc1c2ccccc2nc2ccccc12
C50 (Nucleic Acid [1]): 0.24 µM
Optimal dose (P388 [2]): 20 mg/kg/day
IC50 [3]: 5.2 µM and 4.2 µM
ILS (P388 [5]): 33%
C50 (Nucleic Acid [4]): 0.28 µM
IC50 (L1210): 0.17 µM

Cl.O=C(CCCC(=O)NCCNc1c2ccccc2nc2ccccc12)NCCNc1c2ccccc2nc2ccccc12
C50 (Nucleic Acid [1]): 0.29 µM
Optimal dose (P388 [2]): 30 mg/kg/day
IC50 [3]: 9.2 µM and 6.7 µM
C50 (Nucleic Acid [4]): 0.3 µM
IC50 (L1210): 3.08 µM

Cl.O=C(CC(CC(=O)NCCNc1c2ccccc2nc2ccccc12)Nc1c2ccccc2nc2ccccc12)NCCNc1c2ccccc2nc2ccccc12
C50 (Nucleic Acid [1]): 0.38 µM
Optimal dose (P388 [2]): 3.9 mg/kg/day
IC50 [3]: 30.3 µM and 30 µM
C50 (Nucleic Acid [4]): 0.43 µM
IC50 (L1210): 5.9 µM

Cl.O=C(CC(CC(=O)NCCCCCNc1c2ccccc2nc2ccccc12)Nc1c2ccccc2nc2ccccc12)NCCCCCNc1c2ccccc2nc2ccccc12
C50 (Nucleic Acid [1]): 0.25 µM
Optimal dose (P388 [2]): 8.9 mg/kg/day
IC50 [3]: 4.1 µM and 4.5 µM
ILS (P388 [5]): 21%
C50 (Nucleic Acid [4]): 0.35 µM
IC50 (L1210): 0.58 µM

NC(CC(=O)NCCCNc1c2ccccc2nc2ccccc12)CC(=O)NCCCNc1c2ccccc2nc2ccccc12
C50 (Nucleic Acid [1]): 0.21 µM
IC50 [3]: 4.2 µM and 3.1 µM
C50 (Nucleic Acid [4]): 0.09 µM
IC50 (L1210): 0.47 µM

Cl.O=C(CCCC(=O)NCCCCNc1c2ccccc2nc2ccccc12)NCCCCNc1c2ccccc2nc2ccccc12
C50 (Nucleic Acid [1]): 0.13 µM
Optimal dose (P388 [2]): 20 mg/kg/day
IC50 [3]: 4.6 µM and 4.1 µM
ILS (P388 [5]): 30%
C50 (Nucleic Acid [4]): 0.28 µM
IC50 (L1210): 0.24 µM

Cl.O=C(CC(CC(=O)NCCCCNc1c2ccccc2nc2ccccc12)Nc1c2ccccc2nc2ccccc12)NCCCCNc1c2ccccc2nc2ccccc12
C50 (Nucleic Acid [1]): 0.13 µM
Optimal dose (P388 [2]): 8.9 mg/kg/day
IC50 [3]: 5.9 µM and 5.4 µM
C50 (Nucleic Acid [4]): 0.08 µM
IC50 (L1210): 2.3 µM

Cl.O=C(CC(CC(=O)NCCCNc1c2ccccc2nc2ccccc12)Nc1c2ccccc2nc2ccccc12)NCCCNc1c2ccccc2nc2ccccc12
C50 (Nucleic Acid [1]): 0.19 µM
Optimal dose (P388 [2]): 8.9 mg/kg/day
IC50 [3]: 13.2 µM and 12.8 µM
C50 (Nucleic Acid [4]): 0.1 µM
IC50 (L1210): 0.8 µM

Cl.O=C(CC(CC(=O)NCCCCCCNc1c2ccccc2nc2ccccc12)Nc1c2ccccc2nc2ccccc12)NCCCCCCNc1c2ccccc2nc2ccccc12
C50 (Nucleic Acid [1]): 0.11 µM
Optimal dose (P388 [2]): 20 mg/kg/day
IC50 [3]: 4.1 µM and 4 µM
ILS (P388 [5]): 21%
C50 (Nucleic Acid [4]): 0.11 µM
IC50 (L1210): 0.35 µM

Cl.O=C(CCCC(=O)NCCCNc1c2ccccc2nc2ccccc12)NCCCNc1c2ccccc2nc2ccccc12
Optimal dose (P388 [2]): 13.3 mg/kg/day
IC50 [3]: 7.5 µM and 6.2 µM
IC50 (L1210): 0.35 µM
